Three molecules from ChEMBL document CHEMBL5346861, “Designing quinoline-isoniazid hybrids as potent anti-tubercular agents inhibiting mycolic acid biosynthesis” (Eur J Med Chem, 2022) can be followed below.

SMILES strings stand for the structures. In brackets after ≈: the same amount, converted by molar mass. Activity calls are given as the source filed them. The calls are words filed in the database; no cut-off is given here.

In data set [1] the test system is Mycobacterium tuberculosis. Description: Antimycobacterial activity against Mycobacterium tuberculosis mc2 6230 assessed as inhibition of bacterial growth at 1 ug/ml measured after 7 days by broth dilution method. The class given is functional, organism-based. The conditions noted are these: dose 1.0 µg/ml, time 7.0 day.
For data set [2], the system named is Mycobacterium tuberculosis. Kind of data set: Antimycobacterial activity against Mycobacterium tuberculosis mc2 6230 assessed as reduction in log10 CFU at 1 time of MIC measured after 6 days by time-killing kinetics assay. The data set is classed as functional, organism-based. Conditions: time 6.0 day. A digest of the protocol: (§1)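 Exposed to 1x, 5x or 20x MIC at 37 °C for up to 6 days. Serial dilutions plated on 7H10/OADC/pantothenate and colonies counted after 3 weeks. Mean of four independent experiments in technical triplicate, with SD. DMSO negative control.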

The subject of data set [3] is Mycobacterium tuberculosis. Kind of data set: Inhibition of fatty acid methyl esters production in Mycobacterium tuberculosis mc2 6230 incubated for 15 mins followed by 14C-labeled acetate addition measured after 7 hrs by TLC analysis. The class given is functional. Conditions: time 435.0 min.
In data set [4] the test system is Mycobacteroides abscessus. Kind of data set: Antimycobacterial activity against Mycobacterium abscessus CIP104536 rough variant assessed as inhibition of bacterial growth measured after 4 days by broth dilution method. The data set is classed as functional. Conditions: CIP104536, 96 h, time 4 day. In short, it runs like this: (§2)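 MIC99 by CLSI broth 2-fold serial dilution in CaMHB. Inoculum 5.10⁶ CFU/mL. Incubated at 30 °C and read by turbidity after 4 days. DMSO vehicle control, INH reference.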

The subject of data set [5] is Mycobacteroides abscessus. Description: Antimycobacterial activity against Mycobacterium abscessus CIP104536 smooth variant assessed as inhibition of bacterial growth measured after 4 days by broth dilution method. The class given is functional. The conditions noted are these: CIP104536, 96 h, time 4 day. In short, it runs like this:
as §2

The subject of data set [6] is Mycobacterium tuberculosis. Kind of data set: Inhibition of mycolic acid biosynthesis in Mycobacterium tuberculosis mc2 6230 assessed as decrease in keto-mycolic acid incubated for 15 mins followed by 14C-labeled acetate addition measured after 7 hrs by TLC analysis. The data set is classed as functional, organism-based. The conditions noted are these: time 435.0 min.

Data set [7] concerns Mycobacterium tuberculosis. Description: Inhibition of mycolic acid biosynthesis in Mycobacterium tuberculosis mc2 6230 assessed as decrease in alpha-mycolic acid at 1.25 ug/ml incubated for 15 mins followed by 14C-labeled acetate addition measured after 7 hrs by TLC analysis. The conditions noted are these: dose 1.25 µg/ml, time 435.0 min. The class given is functional, organism-based.

Data set [8] concerns Mycobacterium tuberculosis. Description: Inhibition of mycolic acid biosynthesis in Mycobacterium tuberculosis mc2 6230 assessed as decrease in keto-mycolic acid at 1.25 ug/ml incubated for 15 mins followed by 14C-labeled acetate addition measured after 7 hrs by TLC analysis. Conditions: dose 1.25 µg/ml, time 435.0 min. The data set is classed as functional, organism-based.

Data set [9] can be described thus: Cytotoxicity against human THP-1 cells assessed as reduction in cell viability measured after 24 hrs by resazurin staining based analysis. The class given is toxicity. A digest of the protocol: (§3)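 THP-1 monocytes differentiated with 20 ng/mL PMA for 48 hrs at 1×10^5 cells/well. Compounds added by serial dilution from 100 µg/mL for 24 or 72 hrs at 37 °C and 5% CO₂. Resazurin 10% for 4 hrs, fluorescence at ex 540/em 590 nm. Mean of three independent experiments in triplicate. INH and RFB reference drugs.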

Data set [10] deals with Mycobacterium tuberculosis. Description: Antimycobacterial activity against Mycobacterium tuberculosis mc2 6230 assessed as reduction in log10 CFU at 5 times of MIC measured after 3 days by time-killing kinetics assay. The class given is functional. Conditions: time 3 day. A digest of the protocol:
as §1

Data set [11] relates to Mycobacterium tuberculosis. Kind of data set: Antimycobacterial activity against Mycobacterium tuberculosis mc2 6230 assessed as reduction in log10 CFU at 20 times of MIC measured after 6 days by time-killing kinetics assay. The data set is classed as functional. The conditions noted are these: time 6 day. In short, it runs like this: as §1
For data set [12], the system named is Mycobacterium tuberculosis. Description: Inhibition of mycolic acid biosynthesis in Mycobacterium tuberculosis mc2 6230 assessed as decrease in alpha-mycolic acid incubated for 15 mins followed by 14C-labeled acetate addition measured after 7 hrs by TLC analysis. Conditions: time 435.0 min. The data set is classed as functional, organism-based.
Data set [13] relates to Mycobacterium tuberculosis. Kind of data set: Inhibition of mycolic acid biosynthesis in Mycobacterium tuberculosis mc2 6230 assessed as decrease in methoxy-mycolic acid at 1.25 ug/ml incubated for 15 mins followed by 14C-labeled acetate addition measured after 7 hrs by TLC analysis. The class given is functional, organism-based. The conditions noted are these: dose 1.25 µg/ml, time 435.0 min.

Data set [14] in a line: Cytotoxicity against human THP-1 cells assessed as reduction in cell viability measured after 72 hrs by resazurin staining based analysis. The class given is toxicity. A digest of the protocol:
as §3

The subject of data set [15] is Mycobacterium tuberculosis. Kind of data set: Inhibition of mycolic acid biosynthesis in Mycobacterium tuberculosis mc2 6230 assessed as decrease in methoxy-mycolic acid incubated for 15 mins followed by 14C-labeled acetate addition measured after 7 hrs by TLC analysis. The data set is classed as functional, organism-based. Conditions: time 435.0 min.
Data set [16] deals with Mycobacterium tuberculosis. Kind of data set: Antimycobacterial activity against Mycobacterium tuberculosis mc2 6230 assessed as inhibition of bacterial growth measured after 7 days by broth dilution method. The class given is functional. The conditions noted are these: mc2 6230, 168 h, time 7 day. In short, it runs like this: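 Pantothenate auxotroph carrying empty pMV261. 2-fold serial dilutions, 37 °C, no agitation, 7 days. MIC99 is the lowest concentration with no turbidity change. DMSO vehicle control.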

For the next data set, the system named is Mycobacterium marinum. Kind of data set: Antimycobacterial activity against Mycobacterium marinum M strain assessed as inhibition of bacterial growth measured after 6 days by broth dilution method. The data set is classed as functional. The conditions noted are these: 144 h, time 6 day. In short, it runs like this: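 MIC99 by 2-fold serial broth dilution in 7H9 with 10% OADC and 0.025% tyloxapol. Inoculum 5.10⁶ CFU/mL. Incubated without agitation at 30 °C, scored for no turbidity change after 6 days. DMSO vehicle control.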

Data set [17] relates to Mycobacterium tuberculosis. Description: Antimycobacterial activity against Mycobacterium tuberculosis H37Rv assessed as inhibition of bacterial growth. The data set is classed as functional.

Take `O=C(N/N=C/c1ccccc1-n1cc(CN2CCN(c3ccnc4cc(Cl)ccc34)CC2)nn1)c1ccncc1`: the outcome in [1] and in [2] was Active. The inhibition entry in [3] was “inactive”. Besides, the MIC is greater than 200 µg/mL in [4], greater than 200 µg/mL in data set [5], 0.25 µg/mL (≈ 0.453 µM) in data set [16] and 50 µg/mL (≈ 90.6 µM) in the data set with Mycobacterium marinum. In addition, the inhibition result in data set [6], in data set [12] and in [15] was “Dose-Dependent Effect” in each case. The inhibition entry in data set [7], in [8] and in data set [13] was “Active” each time. Moreover, in data set [9], the CC50 at 24 h worked out at 13 µg/mL (≈ 23.5 µM). Further, the Activity in [10] is 2 log10CFU/ml; in data set [11], roughly 3 log10CFU/ml. The CC50 at 72 h in [14] turned out to be 18 µg/mL (≈ 32.6 µM).
In the case of `CC(C)c1ccc(-c2nc(CN3CCN(c4ccnc5cc(Cl)ccc45)CC3)no2)cc1`, the MIC in data set [17] came out at 1.11 µM.
As to `O=C(N/N=C/c1ccccc1)c1ccncc1` [N'-BENZYLIDENE ISONICOTINOHYDRAZIDE], the MIC in data set [17] was determined as 0.05 µg/mL.
